In general, half-life refers to how long it takes for the measured level to halve. Read a high half-life as slow decline.

Here are results for six molecules from ChEMBL document CHEMBL3525897, “Metabolism and quantification of [(18)F]DPA-714, a new TSPO positron emission tomography radioligand” (Drug Metab Dispos, 2013).

The test system of one series is Liver microsome. As to the kind of experiment: Drug level in Sprague-Dawley rat liver microsomes treated with DPA-714 after 15 to 60 mins by LC-MS/MS analysis. On the technique in general: Liver microsomes are vesicles of endoplasmic reticulum, rich in cytochrome P450 enzymes.
Series [1] in a line: Retention time of the compound by LC-MS analysis. It counts as physicochemical. In outline: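 Separation of DPA-714 and its metabolites by LC-MS on reverse-phase Atlantis C18 column (2.1x150 mm) with electrospray ionization.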
Series [2] can be described thus: Biodistribution in Sprague-Dawley rat plasma at 32.1 +/- 2.8 MBq, iv measured at 120 mins by radio-HPLC analysis. It counts as ADME, organism-based. The conditions noted are these: 32.1 MBq. In outline:
(§1)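 Male Sprague-Dawley rats (250-300 g) given 32.1 ± 2.8 MBq [18F]DPA-714 by tail vein and decapitated 120 min later. Brain sonicated twice in acetonitrile on ice, extracts pooled and concentrated. Plasma acetonitrile-deproteinated. Parent and radiometabolites separated by radio-HPLC (C18, 0.1% TFA water/acetonitrile gradient 20-80% B). Expressed as %ID/g. Thighbone cortex and marrow also counted. Mean ± sd of 2 experiments, 2 rats each.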

Series [3] is described as follows: Retention time in baboon plasma by radio-HPLC analysis. It is filed as ADME, cell-free. The conditions noted are these: papio anubis. Summed up: (§2)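 Isoflurane-anaesthetized baboons, 6 PET experiments. Arterial femoral plasma sampled 0-120 min and centrifuged at 4°C, then deproteinated with acetonitrile; pellet radioactivity counted and treated as metabolite. Supernatant run on radio-HPLC (C18 preparative, 0.1% TFA water/acetonitrile 20-80% over 10 min, 5 mL/min). Counts decay-corrected to injection. Parent fraction as % total; data fitted to two exponentials; mean ± sd.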

Series [4] is described as follows: Biodistribution in baboon vertebral bodies at 276 +/- 60 MBq, iv up to 90 mins by PET analysis. The following applies: papio anubis, in vivo, 1.5 h. It is filed as ADME, organism-based. In outline: (§3)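 Whole-body PET (HR+) in male Papio anubis baboons after i.v. 276 ± 60 MBq (4.8 ± 2.1 nmol) [18F]DPA-714. 2D transmission scans for attenuation correction. 3D emission scans of 1 to 4 min per bed step, acquired up to 90 min post-injection. Uptake reported as SUVmax.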

Series [5] in a line: Biodistribution in baboon lung at 276 +/- 60 MBq, iv up to 90 mins by PET analysis. The conditions noted are these: papio anubis, in vivo, 1.5 h. It counts as ADME, organism-based. Summed up: as §3
The next series deals with Brain. Put plainly: Metabolic stability of the compound in Sprague-Dawley rat brain homogenate at 37 kBq at 37 degC by radio-HPLC analysis. It counts as ADME, tissue-based. Summed up:
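Rat brain sonicated in 0.1 M potassium phosphate, pH 7.4, at 4°C and spiked with 37 kBq [18F]DPA-714. Aliquots extracted with acetonitrile at time zero and after 180 min at 37°C. Analysed by radio-HPLC.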

A short description of series [6]: Drug metabolism in baboon urine assessed as compound remaining measured at 180 mins by radio-HPLC analysis. It is filed as ADME, tissue-based. The following applies: papio anubis, read-out: Stability. In outline: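 Baboon urine collected by catheter at 180 min after injection. 1 mL injected directly onto the plasma radio-HPLC system (C18, 0.1% TFA water/acetonitrile gradient).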

Series [7] is described as follows: Half life in baboon by SPE method. It counts as ADME, organism-based. The following applies: papio anubis, in vivo. Summed up:
(§4)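 Baboon arterial plasma, five samples per animal, n=3. 200 μL diluted to 400 μL with 4% HCl and loaded on HLB SPE cartridge. Washed with water, then 35/65 acetonitrile/water; parent eluted with acetonitrile. All fractions and cartridge counted. Parent given as % of eluted radioactivity or of initial sample. Compared with radio-HPLC; mono-exponential fit.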

Series [8] can be described thus: Biodistribution in baboon duodenum at 276 +/- 60 MBq, iv by PET analysis. It is filed as ADME, organism-based. The conditions noted are these: papio anubis, in vivo. Summed up:
as §3

A short description of series [9]: Chemical stability of the compound in saline. The conditions noted are these: buffer. It counts as physicochemical.
Series [10] can be described thus: Metabolic stability of the compound in baboon plasma assessed as compound remaining by SPE method. It counts as ADME, cell-free. The conditions noted are these: papio anubis. Summed up: as §4
Series [11] can be described thus: Metabolic stability of the compound in baboon plasma at 20 kBq/ml at 37 degC by radio-HPLC analysis. It counts as ADME, cell-free. The conditions noted are these: papio anubis. Summed up:
(§5)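 Plasma spiked with 20 kBq/mL [18F]DPA-714, triplicate. Extracted with acetonitrile at time zero, or after incubation at 37°C (190 min for baboon plasma). Parent peak area measured by radio-HPLC.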

A short description of series [12]: Biodistribution in baboon heart at 276 +/- 60 MBq, iv up to 90 mins by PET analysis. It is filed as ADME, organism-based. The following applies: papio anubis, in vivo, 1.5 h. Summed up:
as §3

A short description of series [13]: Biodistribution in Sprague-Dawley rat thighbone cortex at 32.1 +/- 2.8 MBq, iv measured at 120 mins by radio-HPLC analysis. It is filed as ADME, organism-based, Bone element. The following applies: 32.1 MBq. Summed up: as §1
Series [14] can be described thus: Biodistribution in Sprague-Dawley rat brain at 32.1 +/- 2.8 MBq, iv measured at 120 mins by radio-HPLC analysis. It is filed as ADME, organism-based. The following applies: 32.1 MBq. Summed up:
as §1

Series [15] is described as follows: Biodistribution in baboon kidney at 276 +/- 60 MBq, iv measured at 90 mins by PET analysis. It counts as ADME, organism-based. The conditions noted are these: papio anubis, in vivo, 1.5 h. In outline:
as §3

The nature of series [16]: Biodistribution in baboon kidney at 276 +/- 60 MBq, iv measured at 10 mins by PET analysis. It is filed as ADME, organism-based. The following applies: papio anubis, in vivo. Summed up:
as §3

Series [17] in a line: Drug metabolism in baboon assessed as compound remaining measured at 30 mins by radio-HPLC analysis. It is filed as ADME, organism-based. The following applies: papio anubis, in vivo; read-out: Stability. In outline:
as §2

Series [18] can be described thus: Biodistribution in baboon parotid gland at 276 +/- 60 MBq, iv up to 90 mins by PET analysis. The following applies: papio anubis, in vivo, 1.5 h. It is filed as ADME, organism-based. In outline:
as §3

Series [19] can be described thus: Biodistribution in baboon spleen at 276 +/- 60 MBq, iv up to 90 mins by PET analysis. It is filed as ADME, organism-based. The conditions noted are these: papio anubis, in vivo, 1.5 h. Summed up: as §3
Series [20] is described as follows: Biodistribution in baboon gallbladder at 276 +/- 60 MBq, iv measured at 42 mins by PET analysis. It counts as ADME, organism-based, Gall bladder. The following applies: papio anubis, in vivo, 0.7 h. In outline: as §3
A short description of series [21]: Drug recovery in baboon by SPE method. The following applies: papio anubis, in vivo; read-out: Drug recovery. It is filed as ADME, organism-based. In outline: as §4
Series [22] can be described thus: Biodistribution in Sprague-Dawley rat bone marrow at 32.1 +/- 2.8 MBq, iv measured at 120 mins by radio-HPLC analysis. It counts as ADME, organism-based. The conditions noted are these: 32.1 MBq. In outline: as §1
Series [23] can be described thus: Drug metabolism in baboon assessed as compound remaining measured at 120 mins by radio-HPLC analysis. It counts as ADME, organism-based. The conditions noted are these: papio anubis, in vivo; read-out: Stability. In outline: as §2
Series [24] can be described thus: Biodistribution in baboon liver at 276 +/- 60 MBq, iv up to 90 mins by PET analysis. It is filed as ADME, organism-based. The following applies: papio anubis, in vivo, 1.5 h. In outline: as §3
The nature of series [25]: Half life in baboon by radio-HPLC analysis. It is filed as ADME, organism-based. The following applies: papio anubis, in vivo. Summed up:
as §2

A short description of series [26]: Ratio of drug level in brain to plasma in Sprague-Dawley rat at 32.1 +/- 2.8 MBq, iv measured at 120 mins by radio-HPLC analysis. It is filed as ADME, organism-based. The conditions noted are these: brain and plasma, 32.1 MBq, read-out: BPR. Summed up: as §1
Series [27] is described as follows: Biodistribution in baboon urinary bladder at 276 +/- 60 MBq, iv up to 90 mins by PET analysis. It counts as ADME, organism-based. The following applies: papio anubis, in vivo, 1.5 h. In outline: as §3
The next series deals with Plasma. As to the kind of experiment: Metabolic stability of the compound in Sprague-Dawley rat plasma at 20 kBq/ml at 37 degC by radio-HPLC analysis. It is filed as ADME, cell-free. Summed up:
as §5

The nature of series [28]: Retention time in baboon plasma treated with [18F]DPA-714 by radio-HPLC analysis. It is filed as ADME, cell-free. The conditions noted are these: papio anubis. In outline:
as §2

Turning to `CCNC(=O)Cc1c(-c2ccc(OCCF)cc2)nn2c(C)cc(C)nc12`, in the series on Liver microsome, the Drug metabolism entry was “metabolite_detected”. The molecule also yielded a Retention_time in [1] of 16.1 min.
With `CCN(CC)C(=O)Cc1c(-c2ccc(OCCF)cc2)nn2c(C)cc(CO)nc12`, the Drug metabolism result with Liver microsome was “metabolite_detected”. The molecule further yielded a Retention_time in series [1] of 16.87 min.
The matching figures for `CCN(CC)C(=O)Cc1c(-c2ccc(OCCF)cc2)nn2c(C)c(O)c(C)nc12`: “metabolite_detected” and 16.43 min.
As to `CCN(CC)C(=O)Cc1c(-c2ccc(OCC[18F])cc2)nn2c(C)cc(C)nc12` [DPA-714 F-18], the tissue uptake at 2 h in series [2] came to 15%; in series [13] it was 35%; in [14], 85%; in [22] it was 65%. Further, the Retention_time in [3] is 10.083 min. The SUVmax is recorded as 1.99 in [4]; 5.67 in series [5]; 7.42 in [12]; 12.7 in series [16]; 1.93 in [18]; 7.57 in series [19]. Besides, the results for the SUVmax in [20], in [24] and in series [27] were 7.31, 6.28 and 6.5, respectively. Also, the Stability in the series with Brain is 180 min; in series [9], “Stable”; in series [10] it was 95%; in series [11], 190 min; in the series on Plasma, 180 min. Moreover, the remaining at 3 h in series [6] was < 2%. The values for the half-life in series [7] and in [25] were 12 min and 19 min, respectively. Moreover, the Drug uptake result in series [8] is “Active”. Further, the SUV in series [15] is 4.6. For the same molecule, the remaining at 0.5 h in [17] amounted to 46%. Also, in series [21], the recovery amounted to 94%. Besides, the remaining at 2 h in series [23] was determined as 11%. The Kp at 2 h in series [26] is 11.
As to `CCN(CC)C(=O)Cc1c(-c2ccc(OCCF)cc2)nn2c(CO)cc(C)nc12`, the Drug metabolism entry in the series on Liver microsome is on record as “metabolite_detected”. In addition, the Retention_time in [1] is reported as 15.85 min.
In [28], `CCNC(=O)Cc1c(-c2ccc(OCC[18F])cc2)nn2c(C)cc(CO)nc12` yielded a Retention_time of 7.25 min.
